Results as given in ChEMBL document CHEMBL2169759, “A new class of selective and potent 7-dehydrocholesterol reductase inhibitors” (J Med Chem, 2012).
Calls of active or inactive are those of the source. The rule behind the calls is not given here.

How the values were obtained:
Escherichia coli = assay: Antibacterial activity against Escherichia coli DSM 426 after 36 hrs by disc diffusion method; type: organism-based; settings: in vivo
Yarrowia lipolytica [1] = assay: Antifungal activity against Yarrowia lipolytica DSM 1345 after 48 hrs; type: organism-based; settings: in vivo
Method in brief: (§1)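 MIC against the yeast strains determined according to DIN 58940-84; clotrimazole as positive control.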

[2] = Antibacterial activity against Streptococcus entericus DSM 14446 after 36 hrs by disc diffusion method
HL-60 = assay: Cytotoxicity against human HL60 cells after 24 hrs by MTT assay; type: cell-based; settings: HL-60, 24 h
Method in brief: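 MTT colorimetric assay on HL-60 promyelocytic leukemia cells (RPMI 1640, 10% FBS, no antibiotics, 37 °C, 5% CO2) as a preliminary screen for unspecific cytotoxicity; cisplatin as reference.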

Saccharomyces cerevisiae [3] = assay: Antimicrobial activity against Saccharomyces cerevisiae DSM 1333 after 48 hrs; type: organism-based; settings: in vivo; method in brief: as §1
[4] = Antibacterial activity against Staphylococcus equorum DSM 20675 after 36 hrs by disc diffusion method
Nakaseomyces glabratus [5] = assay: Antifungal activity against Candida glabrata DSM 11226 after 48 hrs; type: organism-based; settings: in vivo; method in brief: as §1
[6] = Antibacterial activity against Pseudomonas antimicrobica DSM 8361 after 36 hrs by disc diffusion method; settings: burkholderia gladioli
[7] = Antifungal activity against Aspergillus brasiliensis DSM 1988 after 36 hrs by disc diffusion method
Yarrowia lipolytica [8] = assay: Antifungal activity against Yarrowia lipolytica DSM 1345 after 36 hrs by disc diffusion method; type: organism-based; settings: in vivo
Nakaseomyces glabratus [9] = assay: Antifungal activity against Candida glabrata DSM 11226 after 36 hrs by disc diffusion method; type: organism-based; settings: in vivo
[10] = target: T1, 7-dehydrocholesterol reductase (Homo sapiens) (UniProt Q9UBM7); assay: Ratio of BM15.766 IC50 to compound IC50 for […]-mediated cholesterol biosynthesis in human HL60 cells; type: cell-based; settings: HL-60
T1 sequence (whole entry): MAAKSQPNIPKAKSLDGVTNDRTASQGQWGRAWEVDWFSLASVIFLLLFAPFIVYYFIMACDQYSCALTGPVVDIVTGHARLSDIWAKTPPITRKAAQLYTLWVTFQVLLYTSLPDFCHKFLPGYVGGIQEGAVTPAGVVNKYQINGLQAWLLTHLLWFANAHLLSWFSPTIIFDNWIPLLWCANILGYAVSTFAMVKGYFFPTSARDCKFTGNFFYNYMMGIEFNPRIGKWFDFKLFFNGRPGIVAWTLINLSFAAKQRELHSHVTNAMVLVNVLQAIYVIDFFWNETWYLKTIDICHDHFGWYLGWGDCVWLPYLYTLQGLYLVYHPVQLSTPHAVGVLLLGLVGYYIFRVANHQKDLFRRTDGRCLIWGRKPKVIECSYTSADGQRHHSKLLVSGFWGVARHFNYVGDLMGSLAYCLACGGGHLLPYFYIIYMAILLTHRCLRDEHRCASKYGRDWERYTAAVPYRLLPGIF

[11] = Antifungal activity against Hyphopichia burtonii DSM 70663 after 36 hrs by disc diffusion method
[12] = target: T1, 7-dehydrocholesterol reductase (Homo sapiens); assay: Inhibition of 7-dehydrocholesterol reductase in human HL60 cells assessed as accumulation of 7-dehydrocholesterol at 1 uM after 24 hrs by GC/MS analysis; type: cell-based; settings: HL-60
Method in brief: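 HL-60 cells (1 × 10⁶) in lipid-free HL-60 medium given inhibitor at 50 μM or 1 μM (ethanol blank) for 24 h at 37 °C, 5% CO2. Pellet saponified in 1 M NaOH, 1 h at 70 °C, then TBME microextraction with cholestane internal standard. GC-MS sterol pattern compared with blanks and with AY 9944 and BM 15.766 references.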

Saccharomyces cerevisiae [13] = assay: Antifungal activity against Saccharomyces cerevisiae DSM 1333 after 36 hrs by disc diffusion method; type: organism-based; settings: in vivo
[14] = target: T2, 7-dehydrocholesterol reductase (Homo sapiens, UniProt Q9UBM7); assay: Inhibition of […]-mediated cholesterol biosynthesis in human HL60 cells assessed as inhibition of 2-[13C]acetate after 24 hrs GC/MS analysis; type: cell-based, HL-60
T2 sequence (Q9UBM7 whole entry): T1 sequence (whole entry)
Method in brief: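 Whole-cell cholesterol synthesis in HL-60 cells, 24 h with inhibitor and sodium 2-¹³C-acetate; six concentrations plus blank, in triplicate. Newly made labeled cholesterol (m/z 372–379, 462–469) measured by GC-MS against cholestane and normalized to Bradford protein. % inhibition against untreated control fitted to a variable-slope sigmoid, bottom fixed at 0, giving IC50; BM 15.766 as reference.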

Structure (SMILES): COc1cc2c(cc1O)CCN(CCc1ccc(Cl)cc1)C2
- Activity (Escherichia coli): Non-toxic
- MIC (Yarrowia lipolytica [1]): > 20 µg/mL
- Activity [2]: Non-toxic
- IC50 (HL-60): > 50000 nM
- MIC (Saccharomyces cerevisiae [3]): > 20 µg/mL
- Activity [4]: Non-toxic
- MIC (Nakaseomyces glabratus [5]): > 20 µg/mL
- Activity [6]: Non-toxic
- Activity [7]: Non-toxic
- Activity (Yarrowia lipolytica [8]): Non-toxic
- Activity (Nakaseomyces glabratus [9]): Non-toxic
- Ratio IC50 [10]: 200
- Activity [11]: Non-toxic
- 7-DHCR inhibition (active/not active) [12]: Active
- Activity (Saccharomyces cerevisiae [13]): Non-toxic
- IC50 [14]: 2.3 nM
